{"data": "Results of several laboratories", "note": "Compare with care: the assays were run in different laboratories."}
{"SMILES": "O=C(c1ccc(F)cc1)c1c[nH]c2ncc(-c3ccnc(N4CCNCC4)c3)cc12", "tested on": "MRC5", "test": "cell growth or viability, MTT", "conditions": "10 µM, 48 h", "endpoint": "viability", "value": "90.1%"}
{"SMILES": "OC(Cn1cncn1)(Cn1cncn1)c1ccc(F)cc1F", "tested on": "Aspergillus niger", "test": "microbial growth", "test system": "ATCC16404", "endpoint": "MIC", "value": "128 µg/mL"}
{"SMILES": "CN[C@H](CC(C)C)C(=O)N[C@H]1C(=O)N[C@@H](CC(N)=O)C(=O)N[C@H]2C(=O)N[C@H]3C(=O)N[C@H](C(=O)N[C@H](C(=O)O)c4cc(O)cc(O)c4-c4cc3ccc4O)[C@H](O)c3ccc(c(Cl)c3)Oc3cc2cc(c3O[C@@H]2O[C@H](CO)[C@@H](O)[C@H](O)[C@H]2O[C@H]2C[C@](C)(N)[C@H](O)[C@H](C)O2)Oc2ccc(cc2Cl)[C@H]1O", "tested on": "Bacteroides fragilis", "test": "microbial growth, agar dilution", "conditions": "48 h", "endpoint": "MIC", "value": "> 16 µg/mL"}
{"SMILES": "[O-][N+]1=C(c2ccc(Cl)cc2)C2=NCCN2c2ccccc21", "tested on": "Bacteroides fragilis", "test": "microbial growth", "endpoint": "MIC50", "value": "≤ 0.06 µg/mL"}
{"SMILES": "COc1ccc(C(=O)c2c[nH]c3ncc(-c4ccc(N5CCN(C(=O)OC(C)(C)C)CC5)nc4)cc23)cc1", "tested on": "MRC5", "test": "cell growth or viability, MTT", "conditions": "10 µM, 48 h", "endpoint": "viability", "value": "80.2%"}
{"SMILES": "CCCCCOc1ccc(-c2cc(-c3ccc(C(=O)N[C@H]4C[C@@H](O)[C@@H](O)NC(=O)[C@@H]5[C@@H](O)[C@@H](C)CN5C(=O)[C@H]([C@H](O)CC(N)=O)NC(=O)[C@H]([C@H](O)[C@@H](O)c5ccc(O)c(OS(=O)(=O)O)c5)NC(=O)[C@@H]5C[C@@H](O)CN5C(=O)[C@H]([C@@H](C)O)NC4=O)cc3)no2)cc1", "tested on": "Lodderomyces parapsilosis", "test": "biofilm formation", "conditions": "16 µg/mL", "endpoint": "inhibition", "value": "49%"}
{"SMILES": "O=c1c2ccccc2[se]n1-c1ccccc1", "tested on": "MRC5", "test": "cell growth or viability, MTT", "conditions": "125 µM, 72 h", "endpoint": "inhibition", "value": "56%"}
{"SMILES": "Nc1ccn(C[C@@H](CO)OCP(=O)(O)O)c(=O)n1", "tested on": "Human alphaherpesvirus 1", "test": "cytopathic effect", "test system": "HEL", "endpoint": "EC50", "value": "2000 nM"}
